From ChEMBL document CHEMBL1833793 (Bioorg Med Chem Lett, 2011) come the findings set out here.

Data set [1] has as its target T1, Neuropeptide Y receptor type 5 (Homo sapiens, UniProt Q15761).
T1 sequence (Q15761 whole entry): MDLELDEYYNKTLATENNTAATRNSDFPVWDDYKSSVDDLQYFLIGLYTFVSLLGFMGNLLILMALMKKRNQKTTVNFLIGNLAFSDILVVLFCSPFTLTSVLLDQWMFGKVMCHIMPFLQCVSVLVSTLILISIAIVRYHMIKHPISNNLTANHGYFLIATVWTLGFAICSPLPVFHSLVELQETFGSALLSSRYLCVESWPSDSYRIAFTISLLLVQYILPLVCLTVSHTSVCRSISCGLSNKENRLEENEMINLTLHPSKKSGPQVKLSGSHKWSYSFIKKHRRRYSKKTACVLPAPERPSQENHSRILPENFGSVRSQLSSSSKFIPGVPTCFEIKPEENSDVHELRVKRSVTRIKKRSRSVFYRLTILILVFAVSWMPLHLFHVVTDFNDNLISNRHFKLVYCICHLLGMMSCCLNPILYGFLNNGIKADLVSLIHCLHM
Nature of the data set: Binding affinity to NPY5 receptor.

Data set [2] concerns the target T2, Neuropeptide Y receptor type 1 (Homo sapiens, UniProt P25929).
T2 sequence (P25929 whole entry): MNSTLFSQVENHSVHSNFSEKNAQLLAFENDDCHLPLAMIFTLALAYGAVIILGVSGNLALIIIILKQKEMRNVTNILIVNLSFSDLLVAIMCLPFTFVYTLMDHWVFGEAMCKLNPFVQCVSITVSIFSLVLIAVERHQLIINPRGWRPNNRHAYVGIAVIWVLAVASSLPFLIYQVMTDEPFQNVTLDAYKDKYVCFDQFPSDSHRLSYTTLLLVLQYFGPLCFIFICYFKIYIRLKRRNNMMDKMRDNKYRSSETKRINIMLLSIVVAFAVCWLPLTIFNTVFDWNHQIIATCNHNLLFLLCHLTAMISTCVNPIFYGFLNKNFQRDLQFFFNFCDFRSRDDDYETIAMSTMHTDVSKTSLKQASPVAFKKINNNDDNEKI
Nature of the data set: Binding affinity to NPY1 receptor.

The target in data set [3] is T2, Neuropeptide Y receptor type 1. Nature of the data set: Antagonist activity at human NPY1 receptor assessed as calcium mobilization by FLIPR assay. The data set is classed as functional.
For data set [4], the target named is T1, Neuropeptide Y receptor type 5. Nature of the data set: Binding affinity to human NPY5 receptor.
Data set [5] has as its target Neuropeptide Y receptor type 4 (Homo sapiens, UniProt P50391). Nature of the data set: Antagonist activity at human NPY4 receptor assessed as calcium mobilization by FLIPR assay. The data set is classed as functional.
Data set [6] concerns the target T1, Neuropeptide Y receptor type 5. Nature of the data set: Antagonist activity at human NPY5 receptor assessed as calcium mobilization by FLIPR assay. The data set is classed as functional.
The target in data set [7] is T3, Neuropeptide Y receptor type 2 (Homo sapiens, UniProt P49146).
T3 sequence (P49146 whole entry): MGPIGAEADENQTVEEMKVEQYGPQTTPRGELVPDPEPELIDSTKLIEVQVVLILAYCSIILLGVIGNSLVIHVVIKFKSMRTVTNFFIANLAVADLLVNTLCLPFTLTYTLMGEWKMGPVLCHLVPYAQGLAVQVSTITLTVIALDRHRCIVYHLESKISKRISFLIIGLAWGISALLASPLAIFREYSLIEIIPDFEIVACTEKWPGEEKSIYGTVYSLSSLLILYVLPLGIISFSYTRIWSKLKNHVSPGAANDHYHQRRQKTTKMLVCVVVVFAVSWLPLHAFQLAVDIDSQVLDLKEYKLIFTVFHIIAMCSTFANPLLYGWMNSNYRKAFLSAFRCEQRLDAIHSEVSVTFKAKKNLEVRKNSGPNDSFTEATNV
Nature of the data set: Antagonist activity at human NPY2 receptor assessed as calcium mobilization by FLIPR assay. The data set is classed as functional.

Data set [8] has as its system Liver microsomes. Nature of the data set: Intrinsic clearance in rat liver microsome. It counts as ADME.
Data set [9] can be described thus: Drug uptake in rat brain at 10 mg/kg, po after 4 hrs. It counts as ADME, organism-based. Also noted: dose 10 mg/kg, route oral. To be noted: read-out: Drug uptake. The method, boiled down: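 Rat single oral dose of 10 mg/kg, two animals; plasma and brain homogenate levels measured at 4 h and averaged; quantification limit 2 ng/mL plasma, 2 ng/g brain.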
The subject of data set [10] is Liver microsomes. Nature of the data set: Intrinsic clearance in human liver microsome. The data set is classed as ADME.
The nature of data set [11]: Plasma concentration in rat at 10 mg/kg, po after 4 hrs. It counts as ADME, organism-based. Also noted: dose 10 mg/kg, route oral. The method, boiled down: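 Single oral dose of 10 mg/kg in rats, two animals. Plasma was sampled at 4 h and the two values averaged. LOQ 2 ng/mL.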
The next data set relates to Rattus norvegicus. Nature of the data set: Antistress activity against chronic mild stress Sprague-Dawley rat model assessed as increase sucrose consumption at 5 mg/kg, ip bid measured after 4 weeks. It counts as functional. As to conditions: route intraperitoneal.

Sequence of Neuropeptide Y receptor type 4 (P50391 whole entry): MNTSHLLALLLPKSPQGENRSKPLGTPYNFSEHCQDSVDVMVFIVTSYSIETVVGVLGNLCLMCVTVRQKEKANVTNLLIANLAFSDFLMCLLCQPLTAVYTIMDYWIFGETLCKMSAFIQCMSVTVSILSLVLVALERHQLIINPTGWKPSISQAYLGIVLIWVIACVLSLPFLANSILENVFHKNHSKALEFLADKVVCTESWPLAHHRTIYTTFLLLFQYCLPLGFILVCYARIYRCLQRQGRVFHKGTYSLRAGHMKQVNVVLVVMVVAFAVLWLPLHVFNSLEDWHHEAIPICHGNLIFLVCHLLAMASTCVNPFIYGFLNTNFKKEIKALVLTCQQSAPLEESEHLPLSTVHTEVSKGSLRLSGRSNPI

In the case of `COc1ccccc1CNCCCCCCNCCSSCCNCCCCCCNCc1ccccc1OC` [BENEXTRAMINE], the Ki in data set [1] turned out to be 5000 nM; in [2], 1800 nM.

`COc1ccc(C)cc1S(=O)(=O)NC[C@H]1CC[C@H](Nc2nc3c(s2)CCSc2ccccc2-3)CC1`: the IC50 in data set [3] is above 1000 nM; in data set [5], above 1000 nM; in [6] it was 34.6 nM; in data set [7] it was above 1000 nM. Moreover, the Ki in data set [4] was found to be 4.9 nM.

`CS(=O)(=O)NC[C@H]1CC[C@H](Nc2nc3c(s2)CCOc2ccccc2-3)CC1` displayed a Ki in data set [4] of 16.1 nM. Further, in data set [6], the IC50 came out at 3.9 nM.

For `CCS(=O)(=O)NCCCCCNc1nc2c(s1)CCCc1ccc(F)cc1-2`, the Ki in [4] amounted to 0.9 nM. Besides, in data set [6], the IC50 amounted to 1.3 nM.

On to `O=S(=O)(NC[C@H]1CC[C@H](Nc2nc3c(s2)CCSc2ccccc2-3)CC1)c1cccs1`, for which the results for the CL in the data set with Liver microsomes [8] and in the data set with Liver microsomes [10] were 120 mL/min and 6.9 L/min, respectively. For the same molecule, the IC50 was above 1000 nM in data set [3], above 1000 nM in data set [5], 3.8 nM in data set [6] and above 1000 nM in data set [7]. The same molecule showed a Ki in data set [4] of 1.9 nM. Also, the figures for the concentration at 4 h in data set [9] and in data set [11] were 10 ng/g and 8 ng/mL, respectively.

In data set [4], `O=S(=O)(NC[C@H]1CC[C@H](Nc2nc3c(s2)CCSc2ccccc2-3)CC1)c1cccc2ccccc12` came in with a Ki of 13.9 nM. The IC50 in data set [6] came to 43.6 nM.

`CS(=O)(=O)NCCCCCNc1nc2c(s1)CCCc1ccc(F)cc1-2`: in data set [6], the IC50 amounted to 0.9 nM.

In turn, `CS(=O)(=O)N[C@H]1CC[C@H](Nc2nc3c(s2)CCCc2ccc(F)cc2-3)CC1` displayed a Ki in data set [4] of 27 nM. The IC50 in [6] was determined as 8.8 nM.

As for `CCS(=O)(=O)NC[C@H]1CC[C@H](Nc2nc3c(s2)CCSc2ccccc2-3)CC1`, the IC50 in data set [3] was above 1000 nM; in data set [5], above 1000 nM; in data set [6] it was 30.8 nM; in data set [7] it was above 1000 nM. Also, in data set [4], the inhibition constant Ki turned out to be 2.8 nM.

Regarding `Cn1cnc(S(=O)(=O)NC[C@H]2CC[C@H](Nc3nc4c(s3)CCSc3ccccc3-4)CC2)c1`, the affinity in data set [4], expressed as Ki, was 21.5 nM. Further, the IC50 in data set [6] came to 10.4 nM.

Turning to `CCS(=O)(=O)NCCCCCNc1nc2c(s1)CCSc1ccccc1-2`, the Ki in data set [4] came out at 0.8 nM. Further, the IC50 in [6] was 0.6 nM. This molecule displayed a concentration at 4 h in [11] of 14 ng/mL.

Turning to `O=S(=O)(CC(F)(F)F)NCCCCCNc1nc2c(s1)CCCc1ccc(F)cc1-2`, the Ki in data set [4] came out at 7.5 nM. The IC50 in data set [6] turned out to be 9.9 nM.

`CS(=O)(=O)NCCCCCNc1nc2c(s1)CCSc1ccccc1-2` came in with a Ki in data set [4] of 8.8 nM. In addition, the concentration for half-maximal inhibition (IC50) in data set [6] stood at 5 nM.

In data set [4], `COc1ccc2c(c1)OCCc1sc(NC[C@H]3CC[C@H](NS(C)(=O)=O)CC3)nc1-2` registered a Ki of 6.7 nM.

Consider `CS(=O)(=O)NC[C@H]1CC[C@H](Nc2nc3c(s2)CCCc2ccc(F)cc2-3)CC1`, for which, in [4], the affinity, expressed as Ki, was 1.1 nM.

Molecule `O=S(=O)(CC(F)(F)F)NCCCCNc1nc2c(s1)CCCc1ccc(F)cc1-2` yielded a Ki in data set [4] of 3.4 nM. In data set [6], the IC50 amounted to 1.9 nM.

`CN(C)CCC[C@@]1(c2ccc(F)cc2)OCc2cc(C#N)ccc21` [ESCITALOPRAM]: in the data set with Rattus norvegicus, the Activity was above 10%.

For the molecule `CC(C)S(=O)(=O)NCCCCCNc1nc2c(s1)CCCc1ccc(F)cc1-2`, the affinity in data set [4], expressed as Ki, was 46 nM. For the same molecule, in [6], the IC50 is 98.7 nM.

`CS(=O)(=O)NCCCCCNc1nc2c(s1)CCSc1ccc(F)cc1-2`: the CL amounted to 89 mL/min with Liver microsomes [8] and 6.8 L/min in the data set on Liver microsomes [10]. In data set [4], this molecule showed a Ki of 1.7 nM. The concentration at 4 h in data set [9] came to 140 ng/g; in [11], 61 ng/mL.

The molecule `COc1cccc2c1OCCc1sc(N[C@H]3CC[C@H](CNS(C)(=O)=O)CC3)nc1-2` came in with a Ki in data set [4] of 1.1 nM.

In the case of `CC(C)S(=O)(=O)NCCOCCNc1nc2c(s1)CCCc1ccc(F)cc1-2`, the Ki in data set [4] was found to be 2.4 nM.
